Measurements from article PMC3147223 (Journal of biomedical materials research. Part A, 2009).
Where no end group is shown, it is not given here.

Columns and labels:
[1] = tested on: Human pulmonary ECs; assay: Competitive platelet-EC static adhesion assay: EC adhesion; assay type: cell-based; conditions: washed suspension of 190 EC/μl and 50,000 platelet/μl, 30 min, 37°C, n=3, FN=1
In short: (§1)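 Passage-7 ECs were detached (Cellstripper, 30 min) and mixed in 1% BSA with washed platelets (citrated donor blood; PRP pelleted, EDTA-PBS wash), plus 2 mM CaCl2 and 1 mM MgCl2 final. Surfaces (FSP adsorbed 24 h on fluorosilane monolayers, or FN-coated glass) were pre-blocked with 2% BSA for 30 min. Samples were PFA-fixed and stained with FITC anti-CD41a, phalloidin and DAPI. 14–33 epifluorescent fields/surface were analysed; two-sample t-test.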

[2] = tested on: platelets; assay: Competitive platelet-EC static adhesion assay: platelet adhesion; assay type: cell-based, human; conditions: washed suspension of 190 EC/μl and 50,000 platelet/μl, 30 min, 37°C, n=3, FN=1
In short: as §1

| Substance | EC adhesion (EC population) normalized to FN [1] | Platelet surface coverage normalized to FN, platelet-EC suspension [2] |
| --- | --- | --- |
| cyclic(RGDfE)-SSSK (head to tail) [cRGD FSP] | 1.05 | 2.66 |
| GSSS-*CRRETAWAC* (disulfide) [cRRE FSP] | 0.93 |  |
| GSSSRGD [RGD FSP] | 0.99 | 1.99 |
